Data reported in ChEMBL document CHEMBL1128288, “7-Azetidinylquinolones as antibacterial agents. 3. Synthesis, properties and structure-activity relationships of the stereoisomers containing a 7-(3-amino-2-methyl-1-azetidinyl) moiety” (J Med Chem, 1995).
Converted amounts (≈) assume the structure as drawn.

How the values were obtained:
Format in all cases: functional
Pseudomonas aeruginosa [1] = assay: In vitro antibacterial activity measured as minimum inhibitory concentration was evaluated on Pseudomonas aeruginosa ATCC 10145 (Pa).; conditions: Pseudomonas aeruginosa, ATCC 10145; read-out: MIC
In short: (§1)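 Serial 2-fold agar dilution in Mueller Hinton medium, run side by side with reference quinolones. Inoculum 10^5 cfu/mL; compound range 0.007–16 µg/mL.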

Proteus vulgaris = assay: In vitro antibacterial activity measured as minimum inhibitory concentration was evaluated on proteus vulgaris ATCC 8427 (Pv).; conditions: Proteus vulgaris, ATCC 8427; read-out: MIC; in short: as §1
Pseudomonas aeruginosa [2] = assay: In vivo efficacy as ED50 against Pseudomonas aeruginosa HS-116 by oral administration in mice.; conditions: Pseudomonas aeruginosa, po; read-out: ED50
In short: (§2)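 Mice, 4 groups of 10, infected intraperitoneally with slightly more than the LD100 of the organism. A single oral dose was given immediately after infection, with four doses (one per group) chosen from in vitro activity. Survival was scored after one week. ED50 (total dose, mg/kg, protecting 50%) was interpolated among group survival rates.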

Enterococcus faecalis = assay: In vitro antibacterial activity measured as minimum inhibitory concentration was evaluated on Streptococcus faecalis ATCC 10541 (Sf).; conditions: Enterococcus faecalis, ATCC 10541; read-out: MIC; in short: as §1
Escherichia coli [3] = assay: In vitro antibacterial activity measured as minimum inhibitory concentration, was evaluated on Escherichia coli ATCC 23559(Ec).; conditions: Escherichia coli, ATCC 23559; read-out: MIC; in short: as §1
Staphylococcus aureus [4] = assay: In vivo efficacy as ED50 against Staphylococcus aureus HS-93 by oral administration in mice.; conditions: Staphylococcus aureus, po; read-out: ED50; in short: as §2
Escherichia coli [5] = assay: In vivo efficacy as ED50 against Escherichia coli HM-42 by oral administration in mice.; conditions: Escherichia coli, po; read-out: ED50; in short: as §2
Bacillus cereus = assay: In vitro antibacterial activity measured as minimum inhibitory concentration was evaluated on Bacillus cereus ATCC 11778 (Bc).; conditions: Bacillus cereus, ATCC 11778; read-out: MIC; in short: as §1
Bacillus subtilis = assay: In vitro antibacterial activity measured as minimum inhibitory concentration was evaluated on Bacillus subtilis ATCC 6633(Bs).; conditions: Bacillus subtilis, ATCC 6633; read-out: MIC; in short: as §1
[6] = test system: Staphylococcus epidermidis; assay: In vitro antibacterial activity measured as minimum inhibitory concentration was evaluated on Staphylococcus epidermidis ATCC 155-1 (Se).; conditions: Staphylococcus epidermidis, ATCC 155-1; read-out: MIC; in short: as §1
Enterobacter cloacae = assay: In vitro antibacterial activity measured as minimum inhibitory concentration, was evaluated on Enterobacter cloacae ATCC 23355 (Ecl).; conditions: Enterobacter cloacae, ATCC 23355; read-out: MIC
Klebsiella pneumoniae = assay: In vitro antibacterial activity measured as minimum inhibitory concentration was evaluated on klebsiella pneumoniae ATCC 10031 (Kp).; conditions: Klebsiella pneumoniae, ATCC 10031; read-out: MIC
In short: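 Serial 2-fold agar dilution in Mueller Hinton medium, run side by side with reference quinolones.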

Morganella morganii = assay: In vitro antibacterial activity measured as minimum inhibitory concentration was evaluated on morganella morganii ATCC 8019 (Mm).; conditions: Morganella morganii, ATCC 8019; read-out: MIC; in short: as §1
Staphylococcus aureus [7] = assay: In vitro antibacterial activity measured as minimum inhibitory concentration was evaluated on Staphylococcus aureus ATCC 25178 (Sa).; conditions: Staphylococcus aureus, ATCC 25178; read-out: MIC; in short: as §1

SMILES | MIC (Pseudomonas aeruginosa [1]) | MIC (Proteus vulgaris) | ED50 (Pseudomonas aeruginosa [2]) | MIC (Enterococcus faecalis) | MIC (Escherichia coli [3]) | ED50 (Staphylococcus aureus [4]) | ED50 (Escherichia coli [5]) | MIC (Bacillus cereus) | MIC (Bacillus subtilis) | MIC [6] | MIC (Enterobacter cloacae) | MIC (Klebsiella pneumoniae) | MIC (Morganella morganii) | MIC (Staphylococcus aureus [7])
CC1C(N)CN1c1c(F)cc2c(=O)c(C(=O)O)cn(-c3ccc(F)cc3)c2c1F (stereo not drawn) | 2 µg/mL (≈ 4.96 µM) | 0.5 µg/mL (≈ 1.24 µM) | 55 mg/kg | 2 µg/mL (≈ 4.96 µM) | 0.12 µg/mL (≈ 0.298 µM) | 5.7 mg/kg | 2.5 mg/kg |  |  |  |  |  |  | 
CC1C(N)CN1c1c(F)cc2c(=O)c(C(=O)O)cn(-c3ccc(F)cc3F)c2c1Cl (stereo not drawn) | 0.5 µg/mL (≈ 1.14 µM) |  |  |  | 0.03 µg/mL (≈ 0.0685 µM) |  |  | 0.03 µg/mL (≈ 0.0685 µM) | 0.03 µg/mL (≈ 0.0685 µM) | 0.06 µg/mL (≈ 0.137 µM) |  |  |  | 
CC1C(N)CN1c1c(F)cc2c(=O)c(C(=O)O)cn(C3CC3)c2c1Cl (stereo not drawn) |  | 0.03 µg/mL (≈ 0.082 µM) | 38 mg/kg | 0.06 µg/mL (≈ 0.164 µM) | 0.015 µg/mL (≈ 0.041 µM) | 9.6 mg/kg | 2.8 mg/kg | 0.03 µg/mL (≈ 0.082 µM) | 0.03 µg/mL (≈ 0.082 µM) | 0.03 µg/mL (≈ 0.082 µM) | 0.03 µg/mL (≈ 0.082 µM) | 0.015 µg/mL (≈ 0.041 µM) | 0.03 µg/mL (≈ 0.082 µM) | 0.03 µg/mL (≈ 0.082 µM)
CCNCC1(C)CN(c2c(F)cc3c(=O)c(C(=O)O)cn4c3c2OC[C@@H]4C)C1 | 8 µg/mL (≈ 20.5 µM) | 1 µg/mL (≈ 2.57 µM) |  | 2 µg/mL (≈ 5.14 µM) | 0.25 µg/mL (≈ 0.642 µM) |  |  | 0.5 µg/mL (≈ 1.28 µM) | 0.06 µg/mL (≈ 0.154 µM) | 0.25 µg/mL (≈ 0.642 µM) | 0.5 µg/mL (≈ 1.28 µM) | 1 µg/mL (≈ 2.57 µM) | 1 µg/mL (≈ 2.57 µM) | 0.5 µg/mL (≈ 1.28 µM)
C[C@@H]1[C@@H](N)CN1c1c(F)cc2c(=O)c(C(=O)O)cn(-c3ccc(F)cc3F)c2c1F | 0.5 µg/mL (≈ 1.19 µM) | 0.5 µg/mL (≈ 1.19 µM) | 98 mg/kg | 1 µg/mL (≈ 2.37 µM) | 0.06 µg/mL (≈ 0.142 µM) | 11.2 mg/kg | 3 mg/kg | 0.12 µg/mL (≈ 0.285 µM) | 0.06 µg/mL (≈ 0.142 µM) | 0.12 µg/mL (≈ 0.285 µM) | 0.06 µg/mL (≈ 0.142 µM) | 0.06 µg/mL (≈ 0.142 µM) | 0.25 µg/mL (≈ 0.593 µM) | 0.12 µg/mL (≈ 0.285 µM)
CNC1(C)CN(c2c(F)cc3c(=O)c(C(=O)O)cn4c3c2OC[C@@H]4C)C1 | 1 µg/mL (≈ 2.77 µM) | 0.5 µg/mL (≈ 1.38 µM) |  | 0.5 µg/mL (≈ 1.38 µM) | 0.015 µg/mL (≈ 0.0415 µM) |  |  | 0.12 µg/mL (≈ 0.332 µM) | 0.06 µg/mL (≈ 0.166 µM) | 0.12 µg/mL (≈ 0.332 µM) | 0.06 µg/mL (≈ 0.166 µM) | 0.015 µg/mL (≈ 0.0415 µM) | 0.06 µg/mL (≈ 0.166 µM) | 0.12 µg/mL (≈ 0.332 µM)
Cc1c(F)c(N2C[C@H](N)[C@H]2C)nc2c1c(=O)c(C(=O)O)cn2-c1ccc(F)cc1F | 0.5 µg/mL (≈ 1.2 µM) | 1 µg/mL (≈ 2.39 µM) |  | 0.25 µg/mL (≈ 0.598 µM) | 0.06 µg/mL (≈ 0.143 µM) |  |  | 0.06 µg/mL (≈ 0.143 µM) | 0.015 µg/mL (≈ 0.0359 µM) | 0.06 µg/mL (≈ 0.143 µM) | 0.12 µg/mL (≈ 0.287 µM) | 0.12 µg/mL (≈ 0.287 µM) | 0.25 µg/mL (≈ 0.598 µM) | 0.06 µg/mL (≈ 0.143 µM)
CCn1cc(C(=O)O)c(=O)c2cc(F)c(N3CC(N)C3C)c(F)c21 (stereo not drawn) | 1 µg/mL (≈ 2.96 µM) |  | 56 mg/kg | 1 µg/mL (≈ 2.96 µM) | 0.06 µg/mL (≈ 0.178 µM) | 5.1 mg/kg | 4 mg/kg |  | 0.06 µg/mL (≈ 0.178 µM) |  | 0.06 µg/mL (≈ 0.178 µM) |  | 0.06 µg/mL (≈ 0.178 µM) | 
CC1C(N)CN1c1cc2c(cc1F)c(=O)c(C(=O)O)cn2C1CC1 (stereo not drawn) |  | 0.06 µg/mL (≈ 0.181 µM) | 108 mg/kg |  | 0.015 µg/mL (≈ 0.0453 µM) | 22.3 mg/kg | 3.5 mg/kg | 0.06 µg/mL (≈ 0.181 µM) | 0.03 µg/mL (≈ 0.0905 µM) |  | 0.03 µg/mL (≈ 0.0905 µM) | 0.03 µg/mL (≈ 0.0905 µM) | 0.03 µg/mL (≈ 0.0905 µM) | 
C[C@H]1[C@@H](N)CN1c1c(F)cc2c(=O)c(C(=O)O)cn(C3CC3)c2c1F | 2 µg/mL (≈ 5.73 µM) | 1 µg/mL (≈ 2.86 µM) |  | 2 µg/mL (≈ 5.73 µM) | 0.25 µg/mL (≈ 0.716 µM) |  |  | 0.25 µg/mL (≈ 0.716 µM) | 0.25 µg/mL (≈ 0.716 µM) | 1 µg/mL (≈ 2.86 µM) | 0.25 µg/mL (≈ 0.716 µM) | 0.25 µg/mL (≈ 0.716 µM) | 0.25 µg/mL (≈ 0.716 µM) | 0.25 µg/mL (≈ 0.716 µM)
C[C@H]1COc2c(N3CC(C)(N(C)C)C3)c(F)cc3c(=O)c(C(=O)O)cn1c23 | 4 µg/mL (≈ 10.7 µM) | 0.5 µg/mL (≈ 1.33 µM) |  | 2 µg/mL (≈ 5.33 µM) | 0.12 µg/mL (≈ 0.32 µM) |  |  | 0.5 µg/mL (≈ 1.33 µM) | 0.06 µg/mL (≈ 0.16 µM) | 0.12 µg/mL (≈ 0.32 µM) | 0.5 µg/mL (≈ 1.33 µM) | 0.12 µg/mL (≈ 0.32 µM) | 0.25 µg/mL (≈ 0.666 µM) | 0.25 µg/mL (≈ 0.666 µM)
